Active and inactive are the calls of the source. The rule behind the calls is not given here.
Key:
[1] = Cytotoxicity against human NIH-H460 cells assessed as cell viability at 50 nM after 48 hrs by MTT assay relative to control; assay type: functional; details: NIH-H460, 48 h
Outline: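 NIH-H460 cells (RPMI 1640, 10% FBS, 1% L-glutamine, penicillin/streptomycin) were seeded at 1 × 10^4 cells/well and exposed to 50 nM for 48 h. MTT was then added at 0.5 mg/mL final in medium for 2 h in the dark at 37 °C. Formazan was dissolved in DMSO for 15 min at RT and read at 570 nm. Output was inhibitory rate (%).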

NIH-H460 [2] = test: Induction of Nur77 protein expression in human NIH-H460 cells at […] by Western blotting analysis; assay type: functional, cell-based
Outline: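 NIH-H460 cells were treated with vehicle or compound, either at 2.5–40 nM for 3 h or at 20 nM over a time course. Equal amounts of lysate were run on 8% SDS-PAGE and blotted to PVDF. Membranes were blocked in 5% milk/TBST and probed overnight at 4 °C with anti-Nur77 (1:1000). Bands were detected by ECL, with β-actin reprobe as loading control.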

NIH-H460 [3] = test: Induction of apoptosis in human NIH-H460 cells assessed as localization of Nur77 in nucleus at 20 nM after 3 hrs by immunofluorescence microscopic analysis; assay type: functional, cell-based
Outline: (§1)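 NIH-H460 cells on slides were treated with 20 nM for 3 h, then given MitoTracker Red (25 nM) for 15 min. Cells were permeabilised with 0.01% digitonin in PBS for 30 min and blocked with 1% BSA for 30 min. Anti-Nur77 (1:200) was applied for 3 h at RT, then FITC/Cy3 anti-rabbit IgG for 1 h. DAPI marked nuclei, and images were taken by confocal microscopy.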

[4] = Induction of apoptosis in human NIH-H460 cells at 20 nM after 36 hrs by microscopic analysis relative to control; assay type: functional
Outline: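 NIH-H460 cells were exposed to vehicle or 20 nM in serum-free medium for up to 36 h. Detached and attached cells were pooled and stained with 50 μg/mL DAPI plus 100 μg/mL RNase A at 37 °C for 20 min. Apoptotic cells were scored by cytoplasmic shrinkage, membrane blebbing and nuclear condensation/fragmentation, and reported as % apoptotic cells.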

NIH-H460 [5] = test: Induction of apoptosis in human NIH-H460 cells assessed as caspase-3 activation at 20 nM after 24 hrs by Western blotting analysis; assay type: functional, cell-based
NIH-H460 [6] = test: Induction of apoptosis in human NIH-H460 cells assessed as increase in PARP cleavage at 20 nM after 24 hrs by Western blotting analysis; assay type: functional, cell-based
Outline: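 Western blot of NIH-H460 lysates (8% SDS-PAGE, PVDF) probed overnight at 4 °C with anti-PARP (1:1000) to detect cleavage. Detection was by ECL, with β-actin reprobe as loading control. Cleavage was examined at 24 h post-treatment.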

NIH-H460 [7] = test: Induction of apoptosis in human NIH-H460 cells assessed as localization of Nur77 in mitochondria at 20 nM after 3 hrs by immunofluorescence microscopic analysis; assay type: functional, cell-based; outline: as §1
NIH-H460 [8] = test: Induction of apoptosis in human NIH-H460 cells assessed as localization of Nur77 in cytoplasm at 20 nM after 3 hrs by immunofluorescence microscopic analysis; assay type: functional, cell-based; outline: as §1

SMILES | inhibition at 0.05 µM [1] [%] | other results
C[C@H]1O[C@@H](O[C@H]2CC[C@]3(CO)[C@H]4C[C@@H](O)[C@]5(C)[C@@H](C6=CC(=O)OC6)CC[C@]5(O)[C@@H]4CC[C@]3(O)C2)[C@H](O)[C@H](O)[C@H]1O | 64.2 | 
C[C@@H]1O[C@H](O[C@H]2CC[C@]3(C=O)[C@H]4C[C@@H](O)[C@]5(C)[C@@H](C6=CC(=O)OC6)CC[C@]5(O)[C@@H]4CC[C@]3(O)C2)[C@H](O)[C@H](O)[C@H]1O | 81.4 | 
CO[C@H]1[C@@H](O[C@H]2CC[C@]3(C=O)[C@H]4CC[C@]5(C)[C@@H](C6=CC(=O)OC6)CC[C@]5(O)[C@@H]4CC[C@]3(O)C2)O[C@H](C)[C@@H](O)[C@H]1O [STROPHATHOJAVOSIDE] | 65 | 
C[C@H]1O[C@@H](O[C@H]2CC[C@]3(C)[C@H]4C[C@@H](O)[C@]5(C)[C@@H](C6=CC(=O)OC6)CC[C@]5(O)[C@@H]4CC[C@]3(O)C2)[C@H](O)[C@H](O)[C@@H]1O [ANTIOGOSIDE] | 34.3 | 
C[C@@H]1O[C@H](O[C@@H]2CC[C@]3(C=O)[C@H]4CC[C@]5(C)[C@@H](C6=CC(=O)OC6)CC[C@]5(O)[C@@H]4CC[C@]3(O)C2)[C@H](O)[C@H](O)[C@H]1O [ANTIAROSIDE C] | 18.9 | 
C[C@@H]1O[C@@H](O[C@H]2CC[C@]3(C)[C@H]4C[C@@H](O)[C@]5(C)[C@@H](C6=CC(=O)OC6)CC[C@]5(O)[C@@H]4CC[C@]3(O)C2)[C@H](O)[C@H](O)[C@H]1O [ANTIOSIDE] | 75.7 | 
C[C@H]1O[C@@H](O[C@H]2CC[C@]3(C)[C@H]4C[C@@H](O)[C@]5(C)[C@@H](C6=CC(=O)OC6)CC[C@]5(O)[C@@H]4CC[C@]3(O)C2)[C@H](O)[C@H](O)[C@H]1O | 33.9 | 
C[C@@H]1O[C@@H](O[C@@H]2CC[C@]3(C=O)[C@H]4C[C@@H](O)[C@]5(C)[C@@H](C6=CC(=O)OC6)CC[C@]5(O)[C@@H]4CC[C@]3(O)C2)[C@H](O)[C@H](O)[C@H]1O | 6.3 | 
C[C@H]1O[C@@H](O[C@H]2CC[C@]3(C(=O)O)[C@H]4C[C@@H](O)[C@]5(C)[C@@H](C6=CC(=O)OC6)CC[C@]5(O)[C@@H]4CC[C@]3(O)C2)[C@H](O)[C@H](O)[C@@H]1O | 7.8 | Activity (NIH-H460 [2]): Active; Activity (NIH-H460 [3]): Active; Activity [4]: 3.4%; Activity (NIH-H460 [5]): inactive
C[C@]12CC[C@H]3[C@@H](CC[C@]4(O)C[C@@H](O)CC[C@]34CO[C@@H]3O[C@H](CO)[C@@H](O)[C@H](O)[C@H]3O)[C@@]1(O)CC[C@@H]2C1=CC(=O)OC1 | 29.4 | 
C[C@H]1O[C@H](O[C@H]2CC[C@]3(C=O)[C@H]4C[C@@H](O)[C@]5(C)[C@@H](C6=CC(=O)OC6)CC[C@]5(O)[C@@H]4CC[C@]3(O)C2)[C@H](O)[C@H](O)[C@H]1O | 45 | 
C[C@H]1O[C@@H](O[C@@H]2CC[C@]3(C=O)[C@H]4C[C@@H](O)[C@]5(C)[C@@H](C6=CC(=O)OC6)CC[C@]5(O)[C@@H]4CC[C@]3(O)C2)[C@H](O)[C@H](O)[C@@H]1O | 6.9 | 
C[C@H]1O[C@@H](O[C@H]2CC[C@@]3(C=O)[C@H](CC[C@@H]4[C@@H]3C[C@@H](O)[C@]3(C)[C@@H](C5=CC(=O)OC5)CC[C@]43O)C2)[C@H](O)[C@H](O)[C@H]1O | 82.3 | 
C[C@H]1O[C@@H](O[C@H]2CC[C@]3(CO)[C@H]4CC[C@]5(C)[C@@H](C6=CC(=O)OC6)CC[C@]5(O)[C@@H]4CC[C@]3(O)C2)[C@H](O)[C@H](O)[C@H]1O [DEGLUCOCHEIROTOXOL] | 67.9 | 
C[C@H]1O[C@@H](O[C@H]2CC[C@]3(C=O)[C@H]4CC[C@]5(C)[C@@H](C6=CC(=O)OC6)CC[C@]5(O)[C@@H]4CC[C@]3(O)C2)[C@H](O)[C@H](O)[C@H]1O [DESGLUCOCHEIROTOXIN] | 76.9 | 
C[C@@H]1O[C@@H](O[C@H]2CC[C@]3(C=O)[C@H]4CC[C@]5(C)[C@@H](C6=CC(=O)OC6)CC[C@]5(O)[C@@H]4CC[C@]3(O)C2)[C@H](O)[C@H](O)[C@H]1O [CONVALLATOXIN] | 82.1 | 

SMILES | inhibition at 0.05 µM [1] [%] | other results
C[C@]12CC[C@H]3[C@@H](CC[C@]4(O)C[C@@H](O)CC[C@]34C(=O)O[C@@H]3O[C@H](CO)[C@@H](O)[C@H](O)[C@H]3O)[C@@]1(O)CC[C@@H]2C1=CC(=O)OC1 | 11.1 | Activity (NIH-H460 [2]): Active; Activity (NIH-H460 [3]): Active; Activity [4]: 6.8%; Activity (NIH-H460 [5]): inactive
C[C@@H]1C[C@@H](O)[C@@H](O)[C@H](O[C@H]2CC[C@]3(C=O)[C@H]4C[C@@H](O)[C@]5(C)[C@@H](C6=CC(=O)OC6)CC[C@]5(O)[C@@H]4CC[C@]3(O)C2)O1 | 81.6 | 
C[C@H]1O[C@H](O[C@H]2CC[C@]3(C=O)[C@H]4C[C@@H](O)[C@]5(C)[C@@H](C6=CC(=O)OC6)CC[C@]5(O)[C@@H]4CC[C@]3(O)C2)[C@H](O)[C@H](O)[C@@H]1O [ANTIALLOSIDE] | 70.7 | 
C[C@@H]1O[C@@H](O[C@H]2CC[C@@]3(C=O)[C@H](CC[C@@H]4[C@@H]3C[C@@H](O)[C@]3(C)[C@@H](C5=CC(=O)OC5)CC[C@]43O)C2)[C@H](O)[C@H](O)[C@H]1O | 81.9 | 
C[C@@H]1O[C@@H](O[C@H]2CC[C@]3(C=O)[C@H]4C[C@@H](O)[C@]5(C)[C@H](C6=CC(=O)OC6)CC[C@]5(O)[C@@H]4CC[C@]3(O)C2)[C@H](O)[C@H](O)[C@H]1O | 6.2 | 
C[C@H]1O[C@@H](O[C@@H]2CC[C@]3(C=O)[C@H]4C[C@@H](O)[C@]5(C)[C@@H](C6=CC(=O)OC6)CC[C@]5(O)[C@@H]4CC[C@]3(O)C2)[C@H](O)[C@H](O)[C@H]1O | 3.2 | 
CO[C@H]1[C@@H](O[C@H]2CC[C@]3(C=O)[C@H]4C[C@@H](O)[C@]5(C)[C@@H](C6=CC(=O)OC6)CC[C@]5(O)[C@@H]4CC[C@]3(O)C2)O[C@H](C)[C@@H](O)[C@@H]1O [TOXICARIOSIDE B] | 71.4 | 
C[C@H]1O[C@@H](O[C@H]2CC[C@]3(C=O)[C@H]4C[C@@H](O)[C@]5(C)[C@H](C6=CC(=O)OC6)CC[C@]5(O)[C@@H]4CC[C@]3(O)C2)[C@H](O)[C@H](O)[C@H]1O | 9.3 | 
C[C@H]1O[C@@H](O[C@H]2CC[C@]3(C=O)[C@H]4C[C@@H](O)[C@]5(C)[C@@H](C6=CC(=O)OC6)CC[C@]5(O)[C@@H]4CC[C@]3(O)C2)[C@H](O)[C@H](O)[C@@H]1O | 78.9 | Activity (NIH-H460 [2]): Active; Activity (NIH-H460 [6]): Active; Activity (NIH-H460 [7]): Active; Activity (NIH-H460 [3]): Active; Activity [4]: 22.3%; Activity (NIH-H460 [8]): Active; Activity (NIH-H460 [5]): Active
C[C@@H]1O[C@H](O[C@H]2CC[C@]3(CO)[C@H]4CC[C@]5(C)[C@@H](C6=CC(=O)OC6)CC[C@]5(O)[C@@H]4CC[C@]3(O)C2)[C@H](O)[C@H](O)[C@H]1O [CONVALLATOXOL] | 80.7 | 
C[C@@H]1O[C@@H](O[C@H]2CC[C@@]3(CO)[C@H](CC[C@@H]4[C@@H]3CC[C@]3(C)[C@@H](C5=CC(=O)OC5)CC[C@]43O)C2)[C@H](O)[C@H](O)[C@H]1O | 82.4 | 
C[C@@H]1O[C@@H](O[C@H]2CC[C@]3(C=O)[C@H]4C[C@H](O)[C@]5(C)[C@@H](C6=CC(=O)OC6)CC[C@]5(O)[C@@H]4CC[C@]3(O)C2)[C@H](O)[C@H](O)[C@H]1O | 82.8 | 
C[C@H]1O[C@@H](O[C@@H]2CC[C@]3(C=O)[C@H]4CC[C@]5(C)[C@@H](C6=CC(=O)OC6)CC[C@]5(O)[C@@H]4CC[C@]3(O)C2)[C@H](O)[C@H](O)[C@H]1O | 6.8 | 
C[C@@H]1O[C@@H](O[C@H]2CC[C@]3(CO)[C@H]4C[C@@H](O)[C@]5(C)[C@@H](C6=CC(=O)OC6)CC[C@]5(O)[C@@H]4CC[C@]3(O)C2)[C@H](O)[C@H](O)[C@H]1O | 60.2 | 
C[C@H]1O[C@@H](O[C@H]2CC[C@@]3(CO)[C@H](CC[C@@H]4[C@@H]3C[C@@H](O)[C@]3(C)[C@@H](C5=CC(=O)OC5)CC[C@]43O)C2)[C@H](O)[C@H](O)[C@H]1O | 63.8 | 

Reference: ChEMBL document CHEMBL2417467, “Antiproliferative cardiac glycosides from the latex of Antiaris toxicaria” (J Nat Prod, 2013)
